Measurements: ChEMBL document CHEMBL1155154, “Target gene sequencing to characterize the penicillin G susceptibility of Neisseria meningitidis” (2007)
≈ marks a conversion by molar mass, not a printed value.

Tests used:
Type in all cases: functional
Neisseria meningitidis [1] = experiment: Antimicrobial activity against Neisseria meningitidis isolates harboring penA 25 allele encoding PBP2 mutant
Outline: (§1)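 Penicillin G MICs were determined for N. meningitidis isolates grouped by penA allele, with the PBP2 C-terminal region (amino acids 441 to 574) deduced from penA sequencing. Values are geometric mean MICs with lower and upper 95% confidence limits, calculated only for alleles represented by at least five isolates.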

Neisseria meningitidis [2] = experiment: Antimicrobial activity against Neisseria meningitidis isolates harboring penA 29 allele encoding PBP2 mutant; outline: as §1
Neisseria meningitidis [3] = experiment: Antimicrobial activity against Neisseria meningitidis isolates harboring penA 52 allele encoding PBP2 mutant; outline: as §1
Neisseria meningitidis [4] = experiment: Antimicrobial activity against Neisseria meningitidis isolates harboring penA 15 allele encoding PBP2 mutant; outline: as §1
Neisseria meningitidis [5] = experiment: Antimicrobial activity against Neisseria meningitidis isolates harboring penA 12 allele encoding PBP2 mutant; outline: as §1
Neisseria meningitidis [6] = experiment: Antimicrobial activity against Neisseria meningitidis isolates harboring penA 30 allele encoding PBP2 mutant; outline: as §1
Neisseria meningitidis [7] = experiment: Antimicrobial activity against Neisseria meningitidis isolates harboring penA 23 allele encoding PBP2 mutant; outline: as §1
Neisseria meningitidis [8] = experiment: Antimicrobial activity against Neisseria meningitidis isolates harboring penA 42 allele encoding PBP2 mutant; outline: as §1
Neisseria meningitidis [9] = experiment: Antimicrobial activity against Neisseria meningitidis isolates harboring penA 14 allele encoding PBP2 mutant; outline: as §1
Neisseria meningitidis [10] = experiment: Antimicrobial activity against Neisseria meningitidis isolates harboring penA 19 allele encoding PBP2 mutant; outline: as §1
Neisseria meningitidis [11] = experiment: Antimicrobial activity against Neisseria meningitidis isolates harboring penA 7 allele encoding PBP2 mutant; outline: as §1
Neisseria meningitidis [12] = experiment: Antimicrobial activity against Neisseria meningitidis isolates harboring penA 17 allele encoding PBP2 mutant; outline: as §1
Neisseria meningitidis [13] = experiment: Antimicrobial activity against Neisseria meningitidis isolates harboring penA 20 allele encoding PBP2 mutant; outline: as §1
Neisseria meningitidis [14] = experiment: Antimicrobial activity against Neisseria meningitidis isolates harboring penA 81 allele encoding PBP2 mutant; outline: as §1
Neisseria meningitidis [15] = experiment: Antimicrobial activity against Neisseria meningitidis isolates harboring penA 9 allele encoding PBP2 mutant; outline: as §1
Neisseria meningitidis [16] = experiment: Antimicrobial activity against Neisseria meningitidis isolates harboring penA 33 allele encoding PBP2 mutant; outline: as §1
Neisseria meningitidis [17] = experiment: Antimicrobial activity against Neisseria meningitidis isolates harboring penA 13 allele encoding PBP2 mutant; outline: as §1
Neisseria meningitidis [18] = experiment: Antimicrobial activity against Neisseria meningitidis isolates harboring penA 18 allele encoding PBP2 mutant; outline: as §1
Neisseria meningitidis [19] = experiment: Antimicrobial activity against Neisseria meningitidis isolates harboring penA 83 allele encoding PBP2 mutant; outline: as §1
Neisseria meningitidis [20] = experiment: Antimicrobial activity against Neisseria meningitidis isolates harboring penA 11 allele encoding PBP2 mutant; outline: as §1
Neisseria meningitidis [21] = experiment: Antimicrobial activity against Neisseria meningitidis isolates harboring penA 57 allele encoding PBP2 mutant; outline: as §1
Neisseria meningitidis [22] = experiment: Antimicrobial activity against Neisseria meningitidis isolates harboring penA 5 allele encoding PBP2 mutant; outline: as §1
Neisseria meningitidis [23] = experiment: Antimicrobial activity against Neisseria meningitidis isolates harboring penA 2 allele encoding PBP2 mutant; outline: as §1
Neisseria meningitidis [24] = experiment: Antimicrobial activity against Neisseria meningitidis isolates harboring penA 34 allele encoding PBP2 mutant; outline: as §1
Neisseria meningitidis [25] = experiment: Antimicrobial activity against Neisseria meningitidis isolates harboring penA 3 allele encoding PBP2 mutant; outline: as §1
Neisseria meningitidis [26] = experiment: Antimicrobial activity against Neisseria meningitidis isolates harboring penA 27 allele encoding PBP2 mutant; outline: as §1
Neisseria meningitidis [27] = experiment: Antimicrobial activity against Neisseria meningitidis isolates harboring penA 4 allele encoding PBP2 mutant; outline: as §1
Neisseria meningitidis [28] = experiment: Antimicrobial activity against Neisseria meningitidis isolates harboring penA 16 allele encoding PBP2 mutant; outline: as §1
Neisseria meningitidis [29] = experiment: Antimicrobial activity against Neisseria meningitidis isolates harboring penA 1 allele encoding PBP2 mutant; outline: as §1
Neisseria meningitidis [30] = experiment: Antimicrobial activity against Neisseria meningitidis isolates harboring penA 22 allele encoding PBP2 mutant; outline: as §1
Neisseria meningitidis [31] = experiment: Antimicrobial activity against Neisseria meningitidis isolates harboring penA 111 allele encoding PBP2 P551 mutant; outline: as §1

CC1(C)S[C@@H]2[C@H](NC(=O)Cc3ccccc3)C(=O)N2[C@H]1C(=O)O [PENICILLIN G]
MIC (Neisseria meningitidis [1]): 0.064 µg/mL (≈ 0.191 µM) | MIC (Neisseria meningitidis [2]): 0.094 µg/mL (≈ 0.281 µM) | MIC (Neisseria meningitidis [3]): 0.064 µg/mL (≈ 0.191 µM) | MIC (Neisseria meningitidis [4]): 0.094 µg/mL (≈ 0.281 µM) | MIC (Neisseria meningitidis [5]): 0.064 µg/mL (≈ 0.191 µM) | MIC (Neisseria meningitidis [6]): 0.125 µg/mL (≈ 0.374 µM) | MIC (Neisseria meningitidis [7]): 0.064 µg/mL (≈ 0.191 µM) | MIC (Neisseria meningitidis [8]): 0.094 µg/mL (≈ 0.281 µM) | MIC (Neisseria meningitidis [9]): 0.064 µg/mL (≈ 0.191 µM) | MIC (Neisseria meningitidis [10]): 0.064 µg/mL (≈ 0.191 µM) | MIC (Neisseria meningitidis [11]): 0.064 µg/mL (≈ 0.191 µM) | MIC (Neisseria meningitidis [12]): 0.125 µg/mL (≈ 0.374 µM) | MIC (Neisseria meningitidis [13]): 0.094 µg/mL (≈ 0.281 µM) | MIC (Neisseria meningitidis [14]): 0.19 µg/mL (≈ 0.568 µM) | MIC (Neisseria meningitidis [15]): 0.064 µg/mL (≈ 0.191 µM) | MIC (Neisseria meningitidis [16]): 0.125 µg/mL (≈ 0.374 µM) | MIC (Neisseria meningitidis [17]): 0.125 µg/mL (≈ 0.374 µM) | MIC (Neisseria meningitidis [18]): 0.094 µg/mL (≈ 0.281 µM) | MIC (Neisseria meningitidis [19]): 0.023 µg/mL (≈ 0.0688 µM) | MIC (Neisseria meningitidis [20]): 0.094 µg/mL (≈ 0.281 µM) | MIC (Neisseria meningitidis [21]): 0.008 µg/mL (≈ 0.0239 µM) | MIC (Neisseria meningitidis [22]): 0.015 µg/mL (≈ 0.0449 µM) | MIC (Neisseria meningitidis [23]): 0.015 µg/mL (≈ 0.0449 µM) | MIC (Neisseria meningitidis [24]): 0.032 µg/mL (≈ 0.0957 µM) | MIC (Neisseria meningitidis [25]): 0.004 µg/mL (≈ 0.012 µM) | MIC (Neisseria meningitidis [26]): 0.032 µg/mL (≈ 0.0957 µM) | MIC (Neisseria meningitidis [27]): 0.032 µg/mL (≈ 0.0957 µM) | MIC (Neisseria meningitidis [28]): 0.047 µg/mL (≈ 0.141 µM) | MIC (Neisseria meningitidis [29]): 0.008 µg/mL (≈ 0.0239 µM) | MIC (Neisseria meningitidis [30]): 0.023 µg/mL (≈ 0.0688 µM) | MIC (Neisseria meningitidis [31]): 0.094 µg/mL (≈ 0.281 µM)
